Test results reported in ChEMBL document CHEMBL1156469 (2007).
Activity calls are given as the source filed them. The calls are words filed in the database; no cut-off is given here.

Legend:
[1] = test system: MG-63; experiment: Increase in osteocalcin levels in human MG63 cells at 1 uM after 72 hrs by ELISA; type: functional, cell-based
How it was run: (§1)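 Cells treated with 1 μm for 72 h; osteocalcin or osteopontin in culture medium by sandwich ELISA, HRP-streptavidin/TMB, 450 nm; percent change versus untreated control.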

[2] = Effect on colony stimulating factor 2 gene expression in rat primary osteoblast cells assessed as expression ratio of treated to untreated control by microarray analysis; type: functional
[3] = test system: Osteoblast; experiment: Effect on vascular endothelial growth factor A gene expression in rat primary osteoblast cells assessed as expression ratio of treated to untreated control by microarray analysis; type: functional
How it was run: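 GEArray Q series Mouse Osteogenesis cDNA array profiling osteogenic-differentiation genes in treated versus vehicle-treated primary osteoblasts.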

[4] = test system: Osteoblast; experiment: Increase in BMP2 levels in rat primary osteoblast cells at 1 uM by Western blot; type: functional, cell-based; conditions: TDE = time-dependent effect
How it was run: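 Osteoblasts treated with 1 μm for the indicated times; lysates resolved by SDS-PAGE, transferred to nitrocellulose, probed with anti-BMP-2, ECL detection.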

[5] = test system: MC3T3-E1; experiment: Reversal of increase in ER.DNA complex in mouse MC3T3-E1 cells at 1 uM by RT-PCR in presence of PP2; type: functional, cell-based
How it was run: (§2)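 BMP-2 promoter quantified by real-time PCR (45 cycles, 61 °C anneal), reported as IP-to-input Ct ratio. DN-Src by 3 μg vector, PP2 at 10 μM; ICI182780 and tamoxifen at indicated concentrations.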

[6] = test system: Osteoblast; experiment: Effect on annexin A5 gene expression in rat primary osteoblast cells assessed as expression ratio of treated to untreated control by microarray analysis; type: functional
[7] = test system: Osteoblast; experiment: Effect on matrix metalloprotease 9 gene expression in rat primary osteoblast cells assessed as expression ratio of treated to untreated control by microarray analysis; type: functional
How it was run: (§3)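 Resveratrol-treated and vehicle-treated primary osteoblasts were profiled on a mouse osteogenesis-focused cDNA array (GEArray Q series) built to track gene expression during osteogenic differentiation. Each gene's signal in treated cells was expressed as a ratio to untreated control.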

[8] = target: RAC-alpha serine/threonine-protein kinase (Homo sapiens) (UniProt P31749); experiment: Inhibition of IGF-induced Akt phosphorylation in human MDA-MB-231 cells by Western blot; type: cell-based
How it was run: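 MDA-MB-231 cells, control or treated, stimulated with or without IGF; lysates analyzed by Western blot for Akt phosphorylation.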

[9] = Reversal of increase in BMP2 expression in mouse MC3T3-E1 cells expressing pBMP2/mSp1 mutant at 1 uM after 4 hrs by luciferase method; type: functional, cell-based
[10] = test system: Osteoblast; experiment: Effect on bone morphogenetic protein 5 gene expression in rat primary osteoblast cells assessed as expression ratio of treated to untreated control by microarray analysis; type: functional
[11] = test system: Osteoblast; experiment: Inhibition of TNF-alpha-induced apoptosis in rat primary osteoblast cells after 24 hrs by flow cytometry; type: functional, cell-based
How it was run: (§4)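 Cells washed in PBS, held 30 min in 0.5% Triton X-100/PBS/0.05% RNase A, then propidium iodide (50 μg/ml) added and kept on ice 15–30 min. Apoptosis is the hypodiploid fraction below the G0/G1 peak, by flow cytometry. Run in triplicate and repeated on three occasions.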

[12] = test system: MC3T3-E1; experiment: Increase in BMP2 expression in mouse MC3T3-E1 cells expressing pBMP2delta2 mutant at 1 uM after 4 hrs by luciferase method relative to control; type: functional, cell-based
How it was run: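 MC3T3-E1 cells transfected with BMP-2 promoter–luciferase constructs (full promoter or deletions), treated with 1 μm or vehicle for 4 h; Dual-Luciferase assay; means ± S.D.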

[13] = target: T1, Alkaline phosphatase (Mus musculus) (UniProt Q9EQ79); experiment: Inhibition of induction of ALP activity in mouse MC3T3-E1 cells at 1 uM after 48 hrs in presence of noggin; type: cell-based
T1 sequence (whole entry): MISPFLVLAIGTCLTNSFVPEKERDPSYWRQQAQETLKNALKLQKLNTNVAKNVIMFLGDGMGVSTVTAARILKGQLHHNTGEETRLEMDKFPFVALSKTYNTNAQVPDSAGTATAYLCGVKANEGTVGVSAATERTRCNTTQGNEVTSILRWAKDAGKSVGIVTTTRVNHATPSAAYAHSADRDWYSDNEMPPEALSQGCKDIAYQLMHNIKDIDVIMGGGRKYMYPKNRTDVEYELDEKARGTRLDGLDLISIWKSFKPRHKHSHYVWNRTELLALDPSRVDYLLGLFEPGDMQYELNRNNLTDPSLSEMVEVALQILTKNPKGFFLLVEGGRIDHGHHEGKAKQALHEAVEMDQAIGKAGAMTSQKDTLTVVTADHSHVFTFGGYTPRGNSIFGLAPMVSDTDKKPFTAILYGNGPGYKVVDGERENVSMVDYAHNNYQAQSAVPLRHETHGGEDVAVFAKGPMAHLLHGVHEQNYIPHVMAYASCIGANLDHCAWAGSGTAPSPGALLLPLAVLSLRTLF

[14] = test system: MC3T3-E1; experiment: Inhibition of TNF-alpha-induced apoptosis in mouse MC3T3-E1 cells after 24 hrs by flow cytometry; type: functional, cell-based; how it was run: as §4
[15] = target: T1, Alkaline phosphatase (Mus musculus); experiment: Increase in ALP activity in mouse MC3T3-E1 cells at 0.1 to 10 uM after 7 days; type: cell-based
[16] = test system: MC3T3-E1; experiment: Inhibition of antiapoptotic activity in mouse MC3T3-E1 cells at 1 uM after 48 hrs in presence of BMP2-specific neutralizing antibody; type: functional, cell-based
[17] = target: Alkaline phosphatase (Rattus norvegicus) (UniProt Q9JKS8); experiment: Inhibition of induction of ALP activity in rat primary osteoblast cells at 1 uM after 48 hrs in presence of BMP2-specific neutralizing antibody; type: cell-based
[18] = test system: Osteoblast; experiment: Effect on insulin-like growth factor 1 gene expression in rat primary osteoblast cells assessed as expression ratio of treated to untreated control by microarray analysis; type: functional; how it was run: as §3
[19] = Reversal of induction in BMP2 expression in mouse MC3T3-E1 cells at 1 uM by Western blot in presence of PP2; type: functional, cell-based
How it was run: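 Src phosphorylation, ERα nuclear translocation and BMP-2 protein analysed by Western blot with ECL detection. Three independent experiments.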

[20] = test system: Rattus norvegicus; experiment: Increase in bone mineral density in ovariectomized Wistar rat dosed orally after 10 weeks; type: functional, organism-based
How it was run: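 Female Wistar rats sham-operated or ovariectomized, fed compound orally every 2 days at indicated doses; femur/tibia BMD by DEXA under ketamine (87 mg/kg)/xylazine (13 mg/kg) anesthesia and serum ALP measured 10 weeks after surgery; n = 8/group, means ± S.D.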

[21] = test system: Osteoblast; experiment: Effect on actin beta gene expression in rat primary osteoblast cells assessed as expression ratio of treated to untreated control by microarray analysis; type: functional
[22] = test system: Osteoblast; experiment: Increase in osteocalcin levels in rat primary osteoblast cells at 1 uM after 72 hrs by ELISA; type: functional, cell-based; how it was run: as §1
[23] = test system: MC3T3-E1; experiment: Reversal of induction in ER.DNA complex in mouse MC3T3-E1 cells at 1 uM by RT-PCR in presence of ICI-182780; type: functional, cell-based; how it was run: as §2
[24] = test system: Osteoblast; experiment: Inhibition of antiapoptotic activity in rat primary osteoblast cells at 1 uM after 48 hrs in presence of noggin; type: functional, cell-based
[25] = test system: Osteoblast; experiment: Effect on integrin beta 1 gene expression in rat primary osteoblast cells assessed as expression ratio of treated to untreated control by microarray analysis; type: functional; how it was run: as §3

Chain of Alkaline phosphatase (Rattus norvegicus) (Q9JKS8 as listed by the source): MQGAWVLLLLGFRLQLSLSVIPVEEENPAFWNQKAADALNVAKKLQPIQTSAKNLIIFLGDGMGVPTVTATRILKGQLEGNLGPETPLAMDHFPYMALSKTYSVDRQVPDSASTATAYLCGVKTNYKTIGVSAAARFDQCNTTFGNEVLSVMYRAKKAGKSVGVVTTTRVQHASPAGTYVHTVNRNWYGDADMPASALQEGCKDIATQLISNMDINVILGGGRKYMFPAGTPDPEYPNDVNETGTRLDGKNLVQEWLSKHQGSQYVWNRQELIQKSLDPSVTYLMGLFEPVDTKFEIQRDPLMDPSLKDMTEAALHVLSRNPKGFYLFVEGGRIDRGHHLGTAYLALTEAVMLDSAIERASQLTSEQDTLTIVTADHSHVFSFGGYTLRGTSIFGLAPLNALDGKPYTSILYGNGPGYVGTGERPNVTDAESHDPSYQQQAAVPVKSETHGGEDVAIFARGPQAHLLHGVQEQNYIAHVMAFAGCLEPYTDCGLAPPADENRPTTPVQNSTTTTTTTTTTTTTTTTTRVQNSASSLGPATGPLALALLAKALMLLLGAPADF
Chain of RAC-alpha serine/threonine-protein kinase (Homo sapiens) (P31749 whole entry): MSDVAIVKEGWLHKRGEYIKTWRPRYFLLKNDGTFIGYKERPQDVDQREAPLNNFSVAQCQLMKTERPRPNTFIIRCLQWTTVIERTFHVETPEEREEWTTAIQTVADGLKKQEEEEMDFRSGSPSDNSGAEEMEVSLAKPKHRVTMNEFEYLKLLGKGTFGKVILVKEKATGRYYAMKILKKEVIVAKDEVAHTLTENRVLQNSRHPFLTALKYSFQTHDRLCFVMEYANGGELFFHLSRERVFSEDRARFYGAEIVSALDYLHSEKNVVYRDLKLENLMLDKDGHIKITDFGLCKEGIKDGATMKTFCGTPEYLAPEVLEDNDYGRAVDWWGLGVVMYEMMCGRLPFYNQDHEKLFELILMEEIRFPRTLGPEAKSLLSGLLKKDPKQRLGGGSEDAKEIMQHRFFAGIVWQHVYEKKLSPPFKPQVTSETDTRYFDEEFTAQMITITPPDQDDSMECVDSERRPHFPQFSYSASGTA

With `Oc1ccc(/C=C/c2cc(O)cc(O)c2)cc1` [RESVERATROL] the Activity [1] was “Active”, the Ratio [2] was 0.35 and the Ratio [3] was 0.44. The Activity [4] was “tde”, the Activity [5] was “Active” and the Ratio [6] was 4.02. For the same compound, the Ratio [7] was 0.43, the Activity [8] was “Active” and the Activity [9] was “inactive”. The Ratio [10] was 0.97, the Activity [11] was “Active” and the Activity [12] was “inactive”. For the same compound, the Activity [13] was “Active”, the Activity [14] was “Active” and the Activity [15] was “Active”. For the same compound, the Activity [16] was “Active”, the Activity [17] was “Active” and the Ratio [18] was 4.54. For the same compound, the Activity [19] was “Active”, the Activity [20] was “Dose-dependent effect” and the Ratio [21] was 1. For the same compound, the Activity [22] was “Active”, the Activity [23] was “Dose-dependent effect” and the Activity [24] was “Active”. It also gave a Ratio [25] of 2.97.
